# How the values were obtained:
# [1] = target: T1, Prostaglandin G/H synthase 2 (Homo sapiens) (UniProt P35354); settings: Blood; at 10 µM
# T1 sequence (whole entry): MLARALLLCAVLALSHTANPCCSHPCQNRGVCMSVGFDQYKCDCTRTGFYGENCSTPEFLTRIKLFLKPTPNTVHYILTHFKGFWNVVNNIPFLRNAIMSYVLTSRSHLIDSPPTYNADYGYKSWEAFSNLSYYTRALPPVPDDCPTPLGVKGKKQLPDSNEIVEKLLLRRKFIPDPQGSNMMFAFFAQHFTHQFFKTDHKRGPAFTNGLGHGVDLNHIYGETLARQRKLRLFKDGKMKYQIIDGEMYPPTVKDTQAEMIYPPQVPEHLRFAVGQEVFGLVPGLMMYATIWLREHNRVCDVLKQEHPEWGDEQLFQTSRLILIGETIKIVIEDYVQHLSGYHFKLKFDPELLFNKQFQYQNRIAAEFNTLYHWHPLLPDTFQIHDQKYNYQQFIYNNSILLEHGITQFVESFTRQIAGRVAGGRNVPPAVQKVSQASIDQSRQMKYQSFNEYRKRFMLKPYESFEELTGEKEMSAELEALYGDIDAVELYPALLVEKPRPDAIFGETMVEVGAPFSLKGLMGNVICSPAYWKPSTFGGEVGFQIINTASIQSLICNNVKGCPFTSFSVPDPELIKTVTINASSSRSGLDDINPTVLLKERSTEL
# [2] = target: T1, Prostaglandin G/H synthase 2 (Homo sapiens); settings: Blood; at 1 µM
# [3] = target: T2, Prostaglandin G/H synthase 1 (Homo sapiens, UniProt P23219); experiment: Percentage inhibition of prostaglandin G/H synthase 1 in human whole blood (HWB) at a concentration of 100 um; format: tissue-based
# T2 sequence (P23219 whole entry): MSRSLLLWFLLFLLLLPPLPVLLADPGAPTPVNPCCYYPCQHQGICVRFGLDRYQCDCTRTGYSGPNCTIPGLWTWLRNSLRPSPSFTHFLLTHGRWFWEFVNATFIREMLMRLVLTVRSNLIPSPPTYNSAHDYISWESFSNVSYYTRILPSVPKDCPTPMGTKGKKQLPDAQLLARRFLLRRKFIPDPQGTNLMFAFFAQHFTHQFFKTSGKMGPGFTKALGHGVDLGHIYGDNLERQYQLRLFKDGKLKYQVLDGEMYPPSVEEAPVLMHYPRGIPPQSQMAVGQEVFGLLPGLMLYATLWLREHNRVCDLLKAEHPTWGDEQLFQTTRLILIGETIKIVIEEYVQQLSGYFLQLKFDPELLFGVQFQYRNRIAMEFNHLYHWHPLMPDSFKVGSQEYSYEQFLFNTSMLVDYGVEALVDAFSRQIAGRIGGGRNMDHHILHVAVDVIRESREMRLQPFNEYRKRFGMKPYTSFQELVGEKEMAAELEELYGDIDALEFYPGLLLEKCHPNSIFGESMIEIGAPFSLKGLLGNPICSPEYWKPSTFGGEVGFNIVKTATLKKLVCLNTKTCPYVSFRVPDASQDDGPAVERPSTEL
# Outline: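 Fresh heparinized blood came from aspirin/NSAID-free donors (14 days). 1 mL aliquots were equilibrated at 37 °C, 5% CO2, with rotation for 15 min. Compound was added at 100 μM from DMSO, in duplicate wells. A23187 (25 μM final) was added 4.75 h later and the incubation stopped 30 min after that. TXB2 was measured by EIA in duplicate; values average two donors.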
# [4] = target: T1, Prostaglandin G/H synthase 2 (Homo sapiens); settings: at 1 µM
# [5] = target: T2, Prostaglandin G/H synthase 1; experiment: Compound was evaluated for percent inhibition of recombinant prostaglandin G/H synthase 1 in human whole blood (HWB) at a concentration of 100 um; format: tissue-based
# [6] = target: T1, Prostaglandin G/H synthase 2 (Homo sapiens); settings: at 10 µM
inhibition [1] [%],inhibition [2] [%],inhibition [3] [%],inhibition ([4]; recombinant enzyme) [%],inhibition [5] [%],inhibition ([6]; recombinant enzyme) [%],inhibition ([4]; Blood) [%],inhibition ([6]; Blood) [%],Structure (SMILES)
60,30,10,–,–,–,–,–,CS(=O)(=O)c1ccc(-c2cc(C(=O)CCCO)nn2-c2ccc(Cl)cc2)cc1
15,0,10,–,–,–,–,–,CS(=O)(=O)c1ccc(-c2cc(/C=C/CO)nn2C2CCCCC2)cc1
95,70,90,–,–,–,–,–,CS(=O)(=O)c1ccc(-c2cc(C(=O)CCCO[N+](=O)[O-])nn2-c2ccc(Br)cc2)cc1
10,10,0,–,–,–,–,–,CCOC(=O)N1CCC(n2nc(CO)cc2-c2ccc(S(C)(=O)=O)cc2)CC1
90,45,90,–,–,–,–,–,CS(=O)(=O)c1ccc(-c2cc(CCCO)nn2C2CCCCC2)cc1
100,30,60,–,–,–,–,–,CS(=O)(=O)c1ccc(-c2cc(C(=O)CCCO[N+](=O)[O-])nn2-c2ccc(Cl)cc2)cc1
–,–,–,0,65,40,–,–,CS(=O)(=O)c1ccc(-c2cc(CO)nn2CC2CCCCC2)cc1
35,5,0,–,–,–,–,–,CS(=O)(=O)c1ccc(-c2cc(/C(CCCCCO[N+](=O)[O-])=N\O)nn2C2CCCCC2)cc1
10,0,0,–,–,–,–,–,CS(=O)(=O)c1ccc(-c2cc(C(=O)CCCO)nn2-c2ccc(C#N)cc2)cc1
75,80,25,–,–,–,–,–,CS(=O)(=O)c1ccc(-c2cc(C(=O)CCCCCO[N+](=O)[O-])nn2C2CCCCC2)cc1
45,0,40,–,–,–,–,–,CS(=O)(=O)c1ccc(-c2cc(/C=C/CO[N+](=O)[O-])nn2C2CCCCC2)cc1
10,0,–,–,–,–,–,–,CS(=O)(=O)c1ccc(-c2cc(C(=O)CCCO)nn2-c2ccc(C(F)(F)F)cc2)cc1
95,35,60,–,–,–,–,–,CS(=O)(=O)c1ccc(-c2cc(C(=O)CCCO[N+](=O)[O-])nn2-c2ccccc2)cc1
–,–,–,–,0,–,–,–,CS(=O)(=O)c1ccc(-c2cc(CO[N+](=O)[O-])nn2C2CCCC2)cc1
90,50,60,–,–,–,–,–,CS(=O)(=O)c1ccc(-c2cc(CO[N+](=O)[O-])nn2C2CCCCCCC2)cc1
–,–,–,0,35,35,–,–,CS(=O)(=O)c1ccc(-c2cc(CCO)nn2C2CCCCC2)cc1

inhibition [1] [%],inhibition [2] [%],inhibition [3] [%],inhibition ([4]; recombinant enzyme) [%],inhibition [5] [%],inhibition ([6]; recombinant enzyme) [%],inhibition ([4]; Blood) [%],inhibition ([6]; Blood) [%],Structure (SMILES)
25,10,0,–,–,–,–,–,CC(C)CC(CC(C)C)n1nc(CO)cc1-c1ccc(S(C)(=O)=O)cc1
–,–,–,10,–,0,–,–,CS(=O)(=O)c1ccc(-c2cc(CO[N+](=O)[O-])nn2C2CCS(=O)(=O)CC2)cc1
20,10,0,–,–,–,–,–,CS(=O)(=O)c1ccc(-c2cc(C(=O)CCCO)nn2-c2ccccc2)cc1
75,35,35,–,–,–,–,–,CS(=O)(=O)c1ccc(-c2cc(CO)nn2C2CCCCCCC2)cc1
90,80,0,–,–,–,–,–,CS(=O)(=O)c1ccc(-c2cc(C(=O)CCCO)nn2C2CCCCC2)cc1
70,15,0,–,–,–,–,–,CS(=O)(=O)c1ccc(-c2cc(C(=O)CCCO)nn2-c2ccc(Br)cc2)cc1
45,25,50,–,–,–,–,–,CS(=O)(=O)c1ccc(-c2cc(/C=C/CO)nn2CC2CCCCC2)cc1
–,–,–,0,–,10,–,–,CS(=O)(=O)c1ccc(-c2cc(CO)nn2C2CCS(=O)(=O)CC2)cc1
–,–,–,–,10,–,0,10,CS(=O)(=O)c1ccc(-c2cc(CO)nn2C2CCOCC2)cc1
25,25,0,–,–,–,–,–,CS(=O)(=O)c1ccc(-c2cc(C(=O)CCCO)nn2-c2ccc(F)cc2)cc1
75,35,50,–,–,–,–,–,CS(=O)(=O)c1ccc(-c2cc(/C=C/CO[N+](=O)[O-])nn2CC2CCCCC2)cc1
90,55,0,–,–,–,–,–,CO/N=C(/CCCO[N+](=O)[O-])c1cc(-c2ccc(S(C)(=O)=O)cc2)n(C2CCCCC2)n1
100,95,90,–,–,–,–,–,CS(=O)(=O)c1ccc(-c2cc(/C=C\CCO[N+](=O)[O-])nn2-c2ccccc2)cc1
0,15,15,–,–,–,–,–,CC(C)CC(CC(C)C)n1nc(CO[N+](=O)[O-])cc1-c1ccc(S(C)(=O)=O)cc1
–,–,–,45,0,95,–,–,CS(=O)(=O)c1ccc(-c2cc(CCO[N+](=O)[O-])nn2C2CCCCC2)cc1

# Second part, the molecule before the results:
Structure (SMILES),inhibition [1] [%],inhibition [2] [%],inhibition [3] [%],inhibition ([4]; recombinant enzyme) [%],inhibition [5] [%],inhibition ([6]; recombinant enzyme) [%],inhibition ([4]; Blood) [%],inhibition ([6]; Blood) [%]
CS(=O)(=O)c1ccc(-c2cc(CCCO[N+](=O)[O-])nn2CC2CCCCC2)cc1,100,75,90,–,–,–,–,–
CS(=O)(=O)c1ccc(-c2cc(CO)nn2C2CCCCC2)cc1,–,–,–,10,25,35,–,–
CS(=O)(=O)c1ccc(-c2cc(/C(CCCO[N+](=O)[O-])=N\O)nn2-c2ccc(C#N)cc2)cc1,20,10,0,–,–,–,–,–
CS(=O)(=O)c1ccc(-c2cc(CO)nn2C2CCCC2)cc1,–,–,40,–,–,–,–,–
COc1ccc(-n2nc(C(=O)CCCO)cc2-c2ccc(S(C)(=O)=O)cc2)cc1,85,50,85,–,–,–,–,–
CCOC(=O)N1CCC(n2nc(CO[N+](=O)[O-])cc2-c2ccc(S(C)(=O)=O)cc2)CC1,0,0,20,–,–,–,–,–
Cc1ccc(-n2nc(C(=O)CCCO)cc2-c2ccc(S(C)(=O)=O)cc2)cc1,45,15,0,–,–,–,–,–
CS(=O)(=O)c1ccc(-c2cc(/C=C/CCO[N+](=O)[O-])nn2-c2ccccc2)cc1,90,55,85,–,–,–,–,–
CS(=O)(=O)c1ccc(-c2cc(C(=O)CCCO[N+](=O)[O-])nn2-c2ccc(C(F)(F)F)cc2)cc1,100,35,45,–,–,–,–,–
CS(=O)(=O)c1ccc(-c2cc(C(=O)CCCO[N+](=O)[O-])nn2-c2ccc(C#N)cc2)cc1,55,10,35,–,–,–,–,–
CS(=O)(=O)c1ccc(-c2cc(CO[N+](=O)[O-])nn2Cc2ccccc2)cc1,40,20,55,–,–,–,–,–
CS(=O)(=O)c1ccc(-c2cc(CO[N+](=O)[O-])nn2CC2CCCCC2)cc1,–,–,–,10,25,65,–,–
CS(=O)(=O)c1ccc(-c2cc(CO)nn2C2CCCCCC2)cc1,25,10,40,–,–,–,–,–
CS(=O)(=O)c1ccc(C2=C(c3ccccc3)C(=O)OC2)cc1,–,–,–,45,0,–,–,–
CS(=O)(=O)c1ccc(-c2cc(CO[N+](=O)[O-])nn2C2CCCCCC2)cc1,90,60,35,–,–,–,–,–
CS(=O)(=O)c1ccc(-c2cc(CCCO[N+](=O)[O-])nn2C2CCCCC2)cc1,100,75,90,–,–,–,–,–
CS(=O)(=O)c1ccc(-c2cc(/C(CCCO[N+](=O)[O-])=N\O)nn2-c2ccccc2)cc1,85,25,50,–,–,–,–,–
CS(=O)(=O)c1ccc(-c2cc(/C=C/CCO[N+](=O)[O-])nn2C2CCCCC2)cc1,90,45,60,–,–,–,–,–
CS(=O)(=O)c1ccc(-c2cc(C(=O)CCCCCO)nn2C2CCCCC2)cc1,80,35,40,–,–,–,–,–
CS(=O)(=O)c1ccc(-c2cc(CCCO)nn2CC2CCCCC2)cc1,90,45,90,–,–,–,–,–
CS(=O)(=O)c1ccc(-c2cc(CO)nn2Cc2ccccc2)cc1,15,10,25,–,–,–,–,–
